# This is a sample that favours compounds with a hit; in the whole collection about 11% have one here.
# SF-1 act: activates the human nuclear receptor SF-1. CHO-K1 Gal4-SF-1 LBD luciferase reporter; % increase over DMSO SF-1-specific signal. activation, % at 10 µM. 65,000 tested, 1.9% active. Q13285;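 active = activation above the mean activation of all tested compounds plus 3 SD, cut at about 50% in these data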
#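 Material: Gal4–SF-1 LBD one-hybrid luciferase reporter in CHO-K1 cells | Amount: 4,000 cells per well | Compound dosing: 10 µM single point, 1% DMSO | Schedule: 20 h compound treatment, 37 °C | Measured by: SteadyLite luciferase luminescence | Evaluation: Percent activation versus DMSO | Control set: DMSO-treated SF-1-transfected cells as negative, DMSO-treated mock-transfected cells lacking SF-1 as background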
# M1 antagonist: antagonists of rat M1 muscarinic receptor; CHO-M1 cells, Fluo-4 calcium, ACh EC80 antagonist mode; active compounds read low; B-score at 10 µM; 64,000 tested, 3.4% active;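 active = calcium fluorescence response, raw or row-and-column corrected B-score, differing from the plate sample mean either way at a set confidence level, mostly lower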
# mHtt clearance: mutant huntingtin protein clearance | inhibition, % at 1.5 µM | AID 853 | 47,000 tested, 0.42% active | HeLa Exon1htt(103Q)mCFP, aggregate imaging; zero = plate's median compound well;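 active = inhibition of aggregate fluorescence above about 70%, also judged a hit by eye on the cell image, limit read from the data, passing the limit was not always enough; inconclusive = no rule stated for this call; inactive = not judged a hit on image review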;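 also: cells exposed to compound for three days before fixation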
# RORa activator: activates the human nuclear receptor RORA; 65,000 tested, 1.5% active; CHO-K1 Gal4-RORA LBD luciferase reporter, luminescence; percent increase over mock-subtracted basal signal; AID 560; activation, % at 10 µM;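 active = activation above the mean of all tested compounds plus 3 SD, cut at about 49% in these data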;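 also: 0% = DMSO-treated RORA cells and 100% = added signal equal to DMSO minus mock-transfected cells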
# M1 ag: agonists of M1 muscarinic receptor. CHO-M1 cells, Fluo-4 calcium fluorescence, agonist mode; active compounds read high. B-score at 10 µM. 64,000 tested, 3% active. AID 626;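 active = fluorescence rise, raw or as B-score row- and column-corrected plate score, outside the 99.7% band of its plate's samples, either direction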
# D1 allo mod: allosterically modulates the human D1 dopamine receptor; P21728; HEK293 D1, CRE-luciferase, dopamine EC30 potentiation; actives deviate in either direction; B-score at 10 µM; 58,000 tested, 5.9% active;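 active = luminescence count or its row- and column-corrected plate score outside the 99.7% band of the plate's sample wells, on either side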
# M1 agonist conf: confirmation of rat M1 muscarinic receptor agonists. 1,700 tested, 19% active. CHO-M1 cells, Fluo-4 calcium fluorescence, agonist mode; actives lie on both sides. shares compounds with M1 ag. fluorescence change (max-min) at 10 µM;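 active = fluorescence change differs from the solvent-only DMSO control mean at a set confidence level in both duplicate runs; inconclusive = differs from solvent-only control mean in just one of two runs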;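 also: an EC20 dose of acetylcholine follows compound addition during the same imaging run; raw fluorescence intensity difference in instrument units with no normalization to controls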
# M4 agonist ctr: activates rat M4 receptor in counter-screen for M1 agonists. shares compounds with M1 ag. CHO M4/Gqi5 cells, Fluo-4 calcium fluorescence, agonist mode; actives lie on both sides. fluorescence change (max-min) at 10 µM. 1,700 tested, 9% active. AID 1741;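 active = fluorescence change differing from the plate's solvent-only control wells at 99.7% confidence in both duplicates, whether higher or lower; inconclusive = differs from solvent controls in only one of two duplicates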
# Target sequence (P08485 whole entry, looked up): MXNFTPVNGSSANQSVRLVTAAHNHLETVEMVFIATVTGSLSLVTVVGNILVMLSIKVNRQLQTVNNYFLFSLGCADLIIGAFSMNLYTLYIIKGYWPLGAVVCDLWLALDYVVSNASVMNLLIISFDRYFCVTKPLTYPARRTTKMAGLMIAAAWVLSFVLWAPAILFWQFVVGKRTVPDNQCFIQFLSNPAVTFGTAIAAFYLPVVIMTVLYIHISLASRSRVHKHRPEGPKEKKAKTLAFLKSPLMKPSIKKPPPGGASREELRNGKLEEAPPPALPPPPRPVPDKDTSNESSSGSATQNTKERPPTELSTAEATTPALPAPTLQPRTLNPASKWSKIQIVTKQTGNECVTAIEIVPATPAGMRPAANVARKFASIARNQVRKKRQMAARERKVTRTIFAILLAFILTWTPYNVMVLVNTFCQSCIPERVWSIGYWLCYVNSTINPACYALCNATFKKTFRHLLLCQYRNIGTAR
# The depositor's hits bear a star; ? = inconclusive; / = no result shown.
SMILES,SF-1 act,M1 antagonist,mHtt clearance,RORa activator,M1 ag,D1 allo mod,M1 agonist conf,M4 agonist ctr
Cc1cccc(N(C(=O)c2ccc(CN3CCOCC3)o2)C(C(=O)NC(C)(C)C)c2ccc(F)cc2)c1 (centres undefined),/,/,11.3,/,/,/,/,/
CCCCCn1c(CCNC(=O)c2cccs2)nc2ccccc21,-16.7,0.388,/,-18.4,10.9*,/,-30*,-79.1
CCn1cc(C(C)NC(=O)COc2ccc(Cl)cc2C)c(C)n1 (centres undefined),-15.0,0.0134,/,-14.5,0.0142,0.577,/,/
C=C(C)Cn1c(SCCCO)nc2c1c(=O)[nH]c(=O)n2C,-10.5,-0.722,5.8,5.0,-0.467,3.34,/,/
CSc1nc2ccc3nc(NC(=O)c4ccccc4)sc3c2s1,/,/,26.8,/,/,/,/,/
COc1ccccc1N1CCN(C(=O)CCCCn2c(=O)[nH]c3ccsc3c2=O)CC1,10.4,0.19,/,-5.1,0.277,0.169,/,/
COc1ccc(C(=O)Nc2cc(C)on2)cc1,-1.3,-0.273,/,76.7*,-0.772,-0.242,/,/
Cc1cc(-c2ccccc2)n(-c2ccc(C(=O)N3CCN(c4ncccn4)CC3)cc2)n1,14.6,-1.04,11.1,19.5,9.15*,/,?,?
Cc1nn(Cc2ccc(C(=O)NC(C)(C)C)o2)c(C)c1Br,-38.8,-1.89,/,-21.6,3.92*,-0.595,16.8,-15.3
Cc1occc1C(=O)Nc1cccc2ccccc12,74.0*,-0.9,/,27.8,0.777,-2.69,/,/
O=C(CSc1nc2[nH]ncc2c(=O)n1-c1ccccc1)c1ccc2c(c1)OCCO2,28.6,-0.463,41.6,26.3,7.22*,-2.05,?,-34.9
CCOc1ccc(-c2nnn(CC(=O)Nc3cc(OC)ccc3OC)n2)cc1OCC,15.7,-0.441,/,15.6,-0.239,1.45,/,/
Cc1cc(C(c2nnnn2Cc2ccccc2)N2CCOCC2)c(C)n1-c1ccc2c(c1)OCO2 (centres undefined),-8.4,0.0971,/,2.0,-0.119,-0.0307,/,/
COC(=O)c1ccccc1S(=O)(=O)N(Cc1ccco1)Cc1cc2cc(OC)ccc2[nH]c1=O,-4.5,-0.19,-10.8,-14.9,7.72*,-0.0143,/,/
CCN1CCN(c2nc3c(C)cccn3c(=O)c2/C=C(\C#N)S(=O)(=O)c2ccc(C)cc2)CC1,1.1,-0.53,6.2,-7.3,9.69*,-2.88,?,40.5
COc1cccc(-c2cc(C(F)(F)F)n3ncc(C(=O)NCC4CCCO4)c3n2)c1 (centres undefined),3.8,-1.86,/,4.0,6.59*,-0.102,?,-53.8
c1ccc(CNc2ncnc3c2cnn3Cc2ccccc2)cc1,/,/,23.9,/,/,/,/,/
CC1Cc2ccccc2N1C(=O)c1cc2c(=O)n3ccccc3nc2n1C (centres undefined),3.3,-0.578,/,2.8,8.41*,-2.11,-6.45,-11.9
O=c1c(-c2ccccc2)[n+]([O-])c2ccccc2n1O,-14.4,-0.165,/,-21.7,9.29*,-1.16,42.4,5.09
O=C(Nc1ccc(Cl)cc1)C1=Cc2ccccc2OC1,/,/,-11.0,/,/,/,/,/
Cc1ccc(-c2cc(C(=O)N3CCN(c4ncccn4)CC3)c3ccccc3n2)cc1,53.7*,-1.84,16.9,25.5,8.8*,-0.294,-16.2,-111*
COc1ccc(CNC(=O)CN(Cc2ccccc2)C(=O)c2csnn2)cc1,/,/,-40.5,/,/,/,/,/
Cc1ccc2oc(=O)c3cc(C(=O)N4CCN(c5ncccn5)CC4)sc3c2c1,-7.0,0.652,/,-13.3,1.35,1.2,/,/
CCC(C)C(NC(=O)C(C)NC(=O)CNC(=O)CNC(=O)OCc1ccccc1)C(=O)OC (centres undefined),/,/,23.2,/,/,/,/,/
COc1ccc(C2CC(c3ccccc3)Nc3nc(N)nn32)cc1 (centres undefined),22.5,-0.00468,/,6.7,0.679,/,/,/
SMILES,SF-1 act,M1 antagonist,mHtt clearance,RORa activator,M1 ag,D1 allo mod,M1 agonist conf,M4 agonist ctr
C=CCOC(=O)C1=C(C)OC(N)=C(C#N)C1c1c(C)nn(-c2ccccc2)c1Cl (centres undefined),5.3,-0.0927,7.4,7.3,5.29*,-0.308,?,-45.3
Cc1cc(NC(=O)CSc2cn(CCNC(=O)c3ccc(F)cc3)c3ccccc23)no1,3.1,-0.436,4.4,-26.4,4.23*,0.548,-12.3,-14.7
CCn1c(=O)cc(SCC(=O)NCc2cccnc2)c2ccccc21,-7.3,-0.479,/,-1.8,-1.83,0.211,/,/
Cn1c(C(=O)N2CCc3ccccc3C2)cc2c(=O)n3ccccc3nc21,5.2,0.459,/,7.4,2.14,2.93,/,/
Cc1cc(F)c(F)c(C(=O)N2CCN(C)CC2)c1Cl,-17.2,-0.022,-25.4,-5.8,-0.285,-0.483,/,/
CCOC(=O)C1CCCN(C2CC(=O)N(c3ccc(C)c(C)c3)C2=O)C1 (centres undefined),-5.7,0.22,38.3,-19.5,1.18,1.21,/,/
O=C(O)CC(c1ccc(Cl)cc1)n1cccc1 (centres undefined),-1.3,-1.2,-2.3,-4.2,0.209,0.584,/,/
C=CCn1c(-c2cccn(Cc3ccc(Cl)cc3Cl)c2=O)n[nH]c1=S,/,/,-30.8,/,/,/,/,/
Cc1nnc(NC(=O)C2C3C=CC(O3)C2C(=O)O)s1 (centres undefined),-1.6,0.586,20.4,-18.4,3.36*,0.235,?,-40.8
O=C(Nc1ccccc1)NC1(C(=O)NCCCN2CCOCC2)CCCCC1,19.7,1.11,/,-10.6,4.01*,0.157,?,-58.1
Cc1ccc(-c2noc(CCC(=O)NCCCN3CCN(c4ccc(F)cc4)CC3)n2)cc1,-18.9,-2.57*,-124.1,-4.5,5.28*,-4.98*,10.3,-28.6
O=C(O)CCC(=O)Nc1ccc(Br)cn1,12.3,-0.442,4.1,-9.0,0.378,0.282,/,/
Cc1cc(C(=O)N2CCN(c3ncccn3)CC2)c2cc(F)ccc2n1,-15.6,-0.0886,59.9,9.2,-0.835,/,/,/
Cc1c(Cc2ccccc2)sc(N)c1C(N)=O,-24.4,-0.0736,-113.4,2.2,8.76*,0.573,0.133,-25.6
COc1ccc(Cn2nnnc2C(C(C)C)N(Cc2ccco2)Cc2cccs2)cc1 (centres undefined),-25.2,-0.13,-7.8,-7.1,3.16*,0.831,-6.41,?
COC(=O)/C=c1\sc2n(c1=O)C(C)=CC(C)(C)N=2,-7.8,0.391,25.4,3.9,5.62*,/,-12,-44.4
Cc1nc2ccccc2n2c(O)c(CC(=O)O)cc12,-4.6,-0.00134,/,-2.2,269*,-0.0126,1125*,1088*
COc1cc(OC)cc(C(=O)Nc2cccc(C(C)=O)c2)c1,28.4,-0.596,-17.4,5.8,0.255,-0.833,/,/
CCCCCOC(=O)c1ccccc1C(=O)O,-2.7,-0.327,/,-7.6,3.02*,-0.0974,-9.25,?
Cc1ccc(C2N(c3ccc(Cl)c(Cl)c3)C(=O)C3CCCN32)o1 (centres undefined),-2.3,-0.0165,20.8,27.4,6.73*,-1.36,?,-36.1
CCOC(=O)c1sc(C)c(C(=O)NCC(C)(C)CN(C)C)c1N,/,/,-57.5,/,/,/,/,/

# High-throughput results as filed in PubChem BioAssay.
